Measurements reported in ChEMBL document CHEMBL4152330, “Arylamino containing hydroxamic acids as potent urease inhibitors for the treatment of Helicobacter pylori infection” (Eur J Med Chem, 2018).
The source made the active and inactive calls. The rule behind the calls is not given here.

Columns and labels:
[1] = target: T1, Urease subunit alpha/Urease subunit beta (Helicobacter pylori (strain ATCC 700392 / 26695) (Campylobacterpylori), UniProt P69996); experiment: Inhibition of Helicobacter pylori ATCC 43504 urease assessed as reduction in ammonia production preincubated for 1.5 hrs under cell free condition by indophenol method; assay type: protein-complex assay, Helicobacter pylori NCTC 11637 = CCUG 17874 = ATCC 43504
Outline: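 Crude urease from sonicated ATCC 43504 cells (grown microaerobically in Brucella broth with 10% sheep blood), desalted on Sephadex G-25 and stored in 50% glycerol at 4 °C. Enzyme (10U) pre-incubated with test compound 1.5 h at room temperature. Ammonia production read by Weatherburn indophenol method.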

[2] = target: T2, Urease subunit alpha/Urease subunit beta (Helicobacter pylori (strain ATCC 700392 / 26695) (Campylobacterpylori)) (UniProt P69996+P14916); experiment: Ratio of IC50 for Helicobacter pylori ATCC 43504 urease under cell free condition to IC50 for urease in intact Helicobacter pylori ATCC 43504; assay type: protein-complex assay; conditions: Helicobacter pylori NCTC 11637 = CCUG 17874 = ATCC 43504
Outline: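 Cell-free arm: desalted crude H. pylori urease lysate (10 U) was preincubated with compound for 1.5 h at room temperature. Intact-cell arm: the same set-up with H. pylori cell suspension (4.0 × 10^7 CFU/mL) in place of the enzyme. Ammonia was measured by the indophenol method in both arms.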

[3] = target: T2, Urease subunit alpha/Urease subunit beta (Helicobacter pylori (strain ATCC 700392 / 26695) (Campylobacterpylori)); experiment: Potency index, ratio of AHA IC50 to compound IC50 for Helicobacter pylori ATCC 43504 urease assessed as reduction in ammonia production preincubated for 1.5 hrs under cell free condition by indophenol method; assay type: protein-complex assay; conditions: Helicobacter pylori NCTC 11637 = CCUG 17874 = ATCC 43504
[4] = target: T1, Urease subunit alpha/Urease subunit beta; experiment: Inhibition of urease in Helicobacter pylori ATCC 43504 assessed as reduction in ammonia production preincubated for 1.5 hrs by indophenol method; assay type: protein-complex assay, Helicobacter pylori NCTC 11637 = CCUG 17874 = ATCC 43504
Outline: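 Crude urease was prepared from H. pylori harvested from broth, PBS-washed, frozen at -80 °C, sonicated with protease inhibitors, centrifuged, desalted on Sephadex G-25 and stored in 50% glycerol at 4 °C. Enzyme (10 U) was preincubated with test compound for 1.5 h at room temperature. Ammonia production was read by the Weatherburn indophenol method.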

[5] = target: T1, Urease subunit alpha/Urease subunit beta; experiment: Mixed type non-competitive inhibition of urease in Helicobacter pylori ATCC 43504 assessed as reduction in ammonia production preincubated for 1.5 hrs by indophenol method; assay type: protein-complex assay, Helicobacter pylori NCTC 11637 = CCUG 17874 = ATCC 43504
Outline: (§1)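 Crude H. pylori ATCC 43504 urease with compound pre-incubated 1.5 h at room temperature, then ammonia production velocity measured by indophenol method across a urea concentration gradient at each fixed inhibitor concentration. V–[S] data fitted nonlinearly to assign inhibition type. Fitting constants plotted linearly against [I]; Ki and K'i taken from X-axis intercepts. Triplicate.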

[6] = target: T1, Urease subunit alpha/Urease subunit beta; experiment: Mixed type non-competitive inhibition of urease in Helicobacter pylori ATCC 43504 assessed as enzyme-substrate-inhibitor complex constant preincubated for 1.5 hrs by indophenol method; assay type: protein-complex assay, Helicobacter pylori NCTC 11637 = CCUG 17874 = ATCC 43504; outline: as §1
[7] = Acute toxicity in po dosed Kunming mouse assessed as induction of mortality administered as single dose and measured after 14 days; assay type: organism-based; conditions: in vivo
Outline: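 Male and female adult KM mice, 18–22 g, n=10 per group. Single intragastric dose of 500, 1000, 2000, 3000 or 5000 mg/kg in 0.5% CMC-Na, 200 μL per mouse; controls received vehicle alone. Mortality recorded over 14 days. LD50 estimated by probit analysis.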

Helicobacter pylori [8] = experiment: Antibacterial activity against Helicobacter pylori ATCC 43504 infected in Kunming mouse assessed as reduction in gastric mucosa injury in mouse stomach at 32 mg/kg, po bid treated for 14 days by hematoxylin and eosin staining based assay; assay type: functional, organism-based; conditions: NCTC 11637 = CCUG 17874 = ATCC 43504
Outline: (§2)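 KM mice (18–22 g) were pretreated with NaHCO3 and infected intragastrically with H. pylori (1 × 10^9 cfu/mL) daily for one week. After three weeks, groups (n=13) received compound in 0.5% CMC-Na intragastrically b.i.d. for 14 days. Part of each stomach was fixed in 4% paraformaldehyde, paraffin-embedded and cut at 3.0 µm to assess gastric mucosal lesions against an untreated infected model.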

Helicobacter pylori [9] = experiment: Antibacterial activity against Helicobacter pylori ATCC 43504 infected in Kunming mouse assessed as reduction in gastric mucosa injury in mouse stomach at 16 mg/kg, po bid treated for 14 days by hematoxylin and eosin staining based assay; assay type: functional, organism-based; conditions: NCTC 11637 = CCUG 17874 = ATCC 43504; outline: as §2
Helicobacter pylori [10] = experiment: Antibacterial activity against Helicobacter pylori ATCC 43504 infected in Kunming mouse assessed as bacterial eradication at 32 mg/kg, po bid treated for 14 days relative to control; assay type: functional, NCTC 11637 = CCUG 17874 = ATCC 43504
Outline: (§3)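 Mice (18–22 g) fasted 4 h, then given 0.2 mol/L NaHCO3 intragastrically. Fifteen min later they were inoculated intragastrically with H. pylori (1 × 10^9 cfu/mL), once daily for a week. Three weeks later mice were randomized (n=13/group). Compound in 0.5% CMC-Na was given intragastrically at 8:00 and 18:00 daily for 14 days. Eradication was compared with an untreated infected model group.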

Helicobacter pylori [11] = experiment: Antibacterial activity against Helicobacter pylori ATCC 43504 infected in Kunming mouse assessed as bacterial eradication at 64 mg/kg, po bid treated for 14 days relative to control; assay type: functional, NCTC 11637 = CCUG 17874 = ATCC 43504; outline: as §3
Helicobacter pylori [12] = experiment: Antibacterial activity against Helicobacter pylori ATCC 43504 infected in Kunming mouse assessed as bacterial eradication at 16 mg/kg, po bid treated for 14 days relative to control; assay type: functional, NCTC 11637 = CCUG 17874 = ATCC 43504; outline: as §3
Helicobacter pylori [13] = experiment: Antibacterial activity against Helicobacter pylori ATCC 43504 infected in Kunming mouse assessed as bacterial eradication at 128 mg/kg, po bid treated for 14 days relative to control; assay type: functional, NCTC 11637 = CCUG 17874 = ATCC 43504; outline: as §3

T2 sequence (P14916 whole entry, looked up): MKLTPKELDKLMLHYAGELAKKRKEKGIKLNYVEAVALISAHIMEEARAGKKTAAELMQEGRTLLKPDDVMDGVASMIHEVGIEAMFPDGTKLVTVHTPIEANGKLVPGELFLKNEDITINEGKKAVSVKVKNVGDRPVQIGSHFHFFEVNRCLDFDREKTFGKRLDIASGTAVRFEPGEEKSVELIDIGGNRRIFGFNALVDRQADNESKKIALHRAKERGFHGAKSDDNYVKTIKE
T2 sequence (P69996 whole entry, looked up): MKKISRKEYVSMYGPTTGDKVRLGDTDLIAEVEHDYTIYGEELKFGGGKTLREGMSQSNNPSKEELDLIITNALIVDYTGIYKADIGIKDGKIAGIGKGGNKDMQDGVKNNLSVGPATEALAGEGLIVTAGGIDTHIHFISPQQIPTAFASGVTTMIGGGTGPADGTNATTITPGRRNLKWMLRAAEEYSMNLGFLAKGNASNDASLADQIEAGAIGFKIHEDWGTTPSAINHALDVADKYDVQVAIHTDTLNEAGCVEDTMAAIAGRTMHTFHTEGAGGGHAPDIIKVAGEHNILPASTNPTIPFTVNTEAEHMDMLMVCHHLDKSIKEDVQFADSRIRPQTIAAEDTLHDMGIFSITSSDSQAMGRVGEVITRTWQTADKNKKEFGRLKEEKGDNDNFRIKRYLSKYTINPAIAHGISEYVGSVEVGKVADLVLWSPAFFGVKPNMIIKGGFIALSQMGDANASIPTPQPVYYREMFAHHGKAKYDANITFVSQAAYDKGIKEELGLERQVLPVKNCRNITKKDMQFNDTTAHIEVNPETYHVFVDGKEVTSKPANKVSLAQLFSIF
T1 sequence (P69996 whole entry): as the sequence (P69996 whole entry, looked up) above
T1 sequence (P14916 whole entry, further chain): as the sequence (P14916 whole entry, looked up) above

| Structure (SMILES) | IC50 [1] | Ratio IC50 [2] | further results |
| --- | --- | --- | --- |
| O=C(CNc1ccc(Br)cc1)NO | 2010 nM | 46 to 110 | Ratio IC50 [3]: 2 to 24 |
| Cc1ccc(NCC(=O)NO)cc1 | 3910 nM | 46 to 110 | – |
| O=C(CCNc1cc(F)cc(F)c1)NO | 1520 nM | 46 to 110 | – |
| O=C(CCNc1cccc(Cl)c1Cl)NO | 3830 nM | 46 to 110 | – |
| O=C(CN1CCCc2ccccc21)NO | 71100 nM | 46 to 110 | – |
| O=C(CNc1ccc(Cl)cc1Cl)NO | 66100 nM | 46 to 110 | – |
| O=C(CNc1cccc(Br)c1)NO | 860 nM | 46 to 110 | IC50 [4]: 48.1 µM; Ratio IC50 [3]: 2 to 24 |
| COc1cc(NCC(=O)NO)cc(OC)c1 | 2280 nM | 46 to 110 | – |
| O=C(CNc1c(Cl)cccc1Cl)NO | 191000 nM | 46 to 110 | – |
| O=C(CCNc1c(Cl)cccc1Cl)NO | 25000 nM | 46 to 110 | – |
| O=C(CCNc1ccc([N+](=O)[O-])cc1)NO | 1230 nM | 46 to 110 | – |
| O=C(CCNc1ccc(Cl)cc1Cl)NO | 18 nM | 46 to 110 | IC50 [4]: 0.14 µM; Ratio IC50 [3]: > 1500; Ki [5]: 442 nM; Ki [6]: 60.2 nM; LD50 at 336 h [7]: 3130 mg/kg; Activity (Helicobacter pylori [8]): Active; Activity (Helicobacter pylori [9]): Active; Activity (Helicobacter pylori [10]): 100%; Activity (Helicobacter pylori [11]): 100%; Activity (Helicobacter pylori [12]): 92.3% |
| O=C(CNc1cccc([N+](=O)[O-])c1)NO | 8210 nM | 46 to 110 | – |
| O=C(CCNc1cc(Cl)ccc1Cl)NO | 450 nM | 46 to 110 | IC50 [4]: 29.5 µM |
| COc1cccc(NCC(=O)NO)c1 | 21800 nM | 46 to 110 | – |
| O=C(CCNc1ccc(Cl)c(Cl)c1)NO | 710 nM | 46 to 110 | IC50 [4]: 38.9 µM |
| O=C(CNc1cc(F)cc(F)c1)NO | 5110 nM | 46 to 110 | – |
| O=C(CNc1cccc(Cl)c1Cl)NO | 14800 nM | 46 to 110 | – |
| O=C(CNc1ccccc1Br)NO | 12300 nM | 46 to 110 | Ratio IC50 [3]: 2 to 24 |
| O=C(CCNc1ccccc1Cl)NO | 55 nM | 46 to 110 | IC50 [4]: 5.91 µM; LD50 at 336 h [7]: 3350 mg/kg; Activity (Helicobacter pylori [8]): Active; Activity (Helicobacter pylori [10]): 84.6%; Activity (Helicobacter pylori [11]): 92.3%; Activity (Helicobacter pylori [13]): 100% |
| O=C(CNc1ccc(F)cc1)NO | 7410 nM | 46 to 110 | – |

| Structure (SMILES) | IC50 [1] | Ratio IC50 [2] | further results |
| --- | --- | --- | --- |
| COc1ccc(NCC(=O)NO)cc1 | 69800 nM | 46 to 110 | – |
| O=C(CNc1cccc(Cl)c1)NO | 1150 nM | 46 to 110 | – |
| O=C(CNc1ccccc1)NO | 4670 nM | 46 to 110 | – |
| O=C(CCN1CCCc2ccccc21)NO | 21100 nM | 46 to 110 | – |
| O=C(CCNc1ccccc1Br)NO | 130 nM | 46 to 110 | IC50 [4]: 14.5 µM |
| O=C(CCNc1ccc(F)cc1)NO | 180 nM | 46 to 110 | IC50 [4]: 17.9 µM |
| O=C(CNc1ccccc1Cl)NO | 58900 nM | 46 to 110 | – |
| O=C(CCNc1cc(Cl)cc(Cl)c1)NO | 43 nM | 46 to 110 | IC50 [4]: 3.9 µM; Ki [5]: 1570 nM; Ki [6]: 153 nM; LD50 at 336 h [7]: 2980 mg/kg; Activity (Helicobacter pylori [8]): Active; Activity (Helicobacter pylori [10]): 92.3%; Activity (Helicobacter pylori [11]): 100%; Activity (Helicobacter pylori [13]): 100% |
| Cc1cc(C)cc(NCCC(=O)NO)c1 | 2930 nM | 46 to 110 | – |
| O=C(CCNc1cccc([N+](=O)[O-])c1)NO | 5100 nM | 46 to 110 | – |
| O=C(CNc1ccc(Cl)c(Cl)c1)NO | 760 nM | 46 to 110 | IC50 [4]: 41.6 µM |
| CC(=O)NO [ACETOHYDROXAMIC ACID] | – | 46 to 110 | IC50 [4]: 172 µM; Activity (Helicobacter pylori [8]): Active; Activity (Helicobacter pylori [10]): 44.4% |
| Cc1cc(C)cc(NCC(=O)NO)c1 | 2120 nM | 46 to 110 | – |
| O=C(CNc1cc(Cl)cc(Cl)c1)NO | 130 nM | 46 to 110 | IC50 [4]: 16.9 µM; Ki [5]: 1660 nM; Ki [6]: 315 nM |
| COc1ccccc1NCCC(=O)NO | 1640 nM | 46 to 110 | – |
| O=C(CNc1ccc(Cl)cc1)NO | 2470 nM | 46 to 110 | – |
| O=C(CNc1cc(Cl)ccc1Cl)NO | 1640 nM | 46 to 110 | – |
| O=C(CCNc1ccccc1)NO | 1220 nM | 46 to 110 | – |
| COc1ccccc1NCC(=O)NO | 152000 nM | 46 to 110 | – |
| O=C(CCNc1ccccc1[N+](=O)[O-])NO | 10500 nM | 46 to 110 | – |
